These results are taken from publication PMC5708134 (Chemical research in toxicology, 2017).

As usually defined, the EC50 is the concentration needed to bring the measured effect to its halfway point. The IC50 is the midpoint of a concentration-inhibition curve. A word on the Ki: it is the dissociation constant of the complex between target and ligand, obtained from inhibition or displacement. As usually defined, the Km is the concentration of substrate that gives half-maximal velocity. As usually defined, the Vmax is the top rate of the reaction or transport when substrate is in excess. Broadly, the inhibition is the change of the read-out against control, counted positive when it falls.

Format in all cases: biochemical
Assay [1] addresses T1, recombinant human DCXR (Homo sapiens, UniProt Q7Z4W1). As to the kind of experiment: Chemical redox cycling by DCXR. As to conditions: for EC50: EC50, half maximal concentration of quinones activating H2O2 production by redox cycling with DCXR, 5 μg/ml recombinant DCXR and 200 μM NADH; for Km / kcat: redox cycling.
Assay [2] has as its target T1, recombinant human DCXR. As to the kind of experiment: Inhibition of diacetyl reduction by DCXR. An outline of the steps:
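Human DCXR, His-tagged, expressed in E. coli BL21(DE3) with 0.5 mM IPTG (4 h, 37 °C), Ni-NTA purified. 100 μL mixes: 600 μM NADH, 2 mM diacetyl, 1–2 μg DCXR, plus quinone inhibitor. Acetoin formed was quantified by HPLC against a standard calibration curve. Inhibition type and Ki were derived from kinetic analysis.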

Assay [3] has as its target T1, recombinant human DCXR. As to the kind of experiment: L-xylulose reduction by recombinant DCXR, substrate kinetics. As to conditions: for Km / kcat: pH 7.0. An outline of the steps: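 Enzyme: recombinant His-tagged human DCXR from E. coli BL21(DE3), Ni-NTA purified. Reduction was assayed in 100 mM phosphate buffer pH 7.0 and started by adding enzyme. Initial rates of NADPH oxidation were read at 340 nm in a microplate reader. Rates were converted using NAD(P)H calibration curves made in the reaction mix.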

In assay [4] the target is T1, recombinant human DCXR. As to the kind of experiment: Inhibition of quinone redox cycling by DCXR. As to conditions: for Type of inhibition: inhibition of redox cycling with 9,10-phenanthrenequinone. Summed up: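 Assay for redox cycling by His-tagged human DCXR (E. coli-expressed, Ni-NTA purified). Superoxide was measured as acetylated cytochrome c reduction at 550 nm. 100 μL mixes: 50 mM potassium phosphate pH 7.8, 50 μM acetylated cytochrome c, 0.2 mM NADPH, 20 μM 9,10-phenanthrenequinone, 1.2 or 1.6 μg DCXR, varied inhibitor. Competitive Ki was taken from Lineweaver–Burk plots.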

For assay [5], the target named is T1, recombinant human DCXR. As to the kind of experiment: Xylitol dehydrogenation. An outline of the steps:
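Recombinant His-tagged human DCXR (E. coli-expressed, Ni-NTA purified) oxidized xylitol in 0.1 mL reactions: 100 mM glycine buffer pH 9.5, 3 mM MgCl2, NADP+ and xylitol. Reactions were started by adding enzyme. NADPH formation was followed as the absorbance change at 340 nm in a microplate reader.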

The target in assay [6] is T1, recombinant human DCXR. As to the kind of experiment: Diacetyl reduction by recombinant DCXR.
In assay [7] the target is T1, recombinant human DCXR. As to the kind of experiment: Oxygen consumption during DCXR redox cycling. The settings on record: 600 μM NADH, 20 μM 9,10-phenanthrenequinone. Summed up:
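Clark-type oxygen electrode measurements used 16 μg recombinant human DCXR per 0.8 mL reaction. NADH and 9,10-phenanthrenequinone were run first to set a stable baseline, then DCXR was added to start the reaction. Diacetyl was added either after DCXR or at time zero (pretreatment). Short-chain fatty acids were added at set time points during cycling.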

[8] abbreviates: Ki, inhibition of diacetyl reduction.
[9] abbreviates: inhibition of diacetyl reduction.
[10] abbreviates: quinone varied, 200 μM NADPH fixed.
[11] abbreviates: xylulose varied, 0.6 mM NADPH fixed.
The mark [12] stands for this setting: NADPH varied, 2 mM diacetyl fixed, pH 7.0.
[13] abbreviates: NADPH varied, 6 mM xylulose fixed.
The mark [14] stands for this setting: NADPH varied, 20 μM 9,10-PQ fixed.

Several values for one entry are separate records, joined by “and”; a condition that tells them apart may be missing. Identical values can stand only once. Entries after “also recorded” stand apart in the source; their conditions may differ. Bounds are passed on as bounds.

T1 sequence (Q7Z4W1 whole entry): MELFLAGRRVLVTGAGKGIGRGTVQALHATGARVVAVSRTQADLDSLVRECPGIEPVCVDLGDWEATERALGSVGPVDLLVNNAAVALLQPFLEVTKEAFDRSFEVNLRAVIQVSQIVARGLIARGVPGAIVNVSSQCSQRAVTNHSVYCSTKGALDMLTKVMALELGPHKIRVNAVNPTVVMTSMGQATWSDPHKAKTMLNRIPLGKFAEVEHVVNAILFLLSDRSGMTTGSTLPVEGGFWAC

Consider `O=C1C=Cc2ccccc2C1=O` [1,2-naphthoquinone], for which the concentration for a half-maximal effect (EC50) in assay [1] worked out at 1.5 µM. Besides, the half-maximal inhibitory concentration (IC50) in assay [2] is 2.9 µM. Moreover, the inhibitory constant (Ki) in assay [2] (setting [8]) was 1.4 µM and 1.35 µM. Also, the Type of inhibition result in assay [2] (setting [9]) is recorded as “competitive”.

On to `O=C1C=CC(=O)c2ccccc21` [1,4-naphthoquinone], for which, in assay [1], the EC50 was 5.4 µM. In assay [1] (setting [10]), the Michaelis constant (Km) came to 10.8 µM and the kcat amounted to 0.0283 s⁻¹. For the same compound, in assay [2], the IC50 was determined as 11.8 µM and the inhibition constant (Ki) is 5.4 µM. Moreover, the Type of inhibition result in assay [2] (setting [9]) was “competitive”.

Consider `O=C1C(=O)c2ccccc2-c2ccccc21` [9,10-phenanthrenequinone], for which the EC50 in assay [1] came out at 1.7 µM. Moreover, the IC50 in assay [2] was 9.3 µM. Moreover, the inhibitory constant (Ki) in assay [2] (setting [8]) was 4.3 µM and 4.27 µM. In addition, the Type of inhibition result in assay [2] (setting [9]) is “competitive”.

For the compound `O=C(CO)[C@H](O)[C@@H](O)CO` [L-xylulose], in assay [3] (reduction of L-xylulose using NADPH as the cofactor), the maximal velocity (Vmax) was 33.8 µM/min. For the same compound, in assay [3] (setting [11]), the Km came out at 503 µM and the kcat turned out to be 1.09 S^−1. Further, the Type of inhibition result in assay [4] is on record as “competitive inhibitors; also recorded: competitive type inhibition”. Further, the Type of inhibition entry in assay [4] (listed as Xylulose) is recorded as “competitive”.

With `NC(=O)c1ccc[n+]([C@@H]2O[C@H](COP(=O)([O-])OP(=O)(O)OC[C@H]3O[C@@H](n4cnc5c(N)ncnc54)[C@H](OP(=O)(O)O)[C@@H]3O)[C@@H](O)[C@H]2O)c1` [NADP(+)], the kcat in assay [5] (NADP(+) varied, 200 mM xylitol fixed) came out at 1.7 S^−1. Also, in assay [5] (NADP(+) varied, 200 mM xylitol fixed, 100 mM glycine buffer with 3 mM MgCl2), the Km is 110 µM. Besides, the Vmax in assay [5] (oxidation of xylitol using NADP+ as the cofactor) turned out to be 70.9 µM/min.

Consider `NC(=O)C1=CN([C@@H]2O[C@H](COP(=O)(O)OP(=O)(O)OC[C@H]3O[C@@H](n4cnc5c(N)ncnc54)[C@H](OP(=O)(O)O)[C@@H]3O)[C@@H](O)[C@H]2O)C=CC1` [NADPH], for which the Vmax in assay [6] (NADPH at fixed concentration of diacetyl) was 30.9 µM/min. Besides, the Km in assay [6] (setting [12]) was determined as 90 µM; in assay [3] (setting [13]), 24 µM; in assay [1] (setting [14]) it was 31 µM. Further, the kcat in assay [6] (setting [12]) is 1.6 S^−1 and 1.60 S^−1; in assay [3] (setting [13]), 1.55 S^−1; in assay [1] (setting [14]), 0.115 s⁻¹.

On to `CCCC(=O)O` [butyric acid], for which the IC50 in assay [2] was 950 µM; in assay [4] it was 6800 µM. Moreover, in assay [7] (butyric acid 10 mM), the “Effect on oxygen consumption during redox cycling” value (“Effect” below) is given as “Inhibition of oxygen consumption”.

With `CC(=O)C(C)=O` [diacetyl, 2,3-butanedione], in assay [6] (diacetyl varied, 200 μM NADPH fixed, pH 7.0), the kcat came to 5.80 S^−1. Moreover, in assay [4], the Ki was determined as 190 µM and the Type of inhibition result was “competitive inhibitors; also recorded: competitive type inhibition”. In addition, the Type of inhibition entry in assay [4] (listed as Diacetyl) is recorded as “competitive”. Moreover, the inhibition at 5000 µM in assay [4] (read-out: Inhibition of menadione-stimulated superoxide anion formation) is roughly 75%. Moreover, the “Effect” value in assay [7] (diacetyl 5 mM) is “Inhibition of oxygen consumption”.

As for `CCCCCCC(=O)O` [heptanoic acid], the half-maximal inhibitory concentration (IC50) is 19900 µM in assay [2] and 25100 µM in assay [4].

Turning to `CCCCCC(=O)O` [hexanoic acid], the IC50 was 6100 µM in assay [2] and 36000 µM in assay [4]. Besides, the “Effect” value in assay [7] (hexanoic acid 50 mM) is given as “Inhibition of oxygen consumption”.

In the case of `CC1=CC(=O)c2ccccc2C1=O` [menadione, 2-methyl-1,4-naphthoquinone], in assay [2], the half-maximal inhibitory concentration (IC50) came to 52.8 µM and the Ki is 24.3 µM. Moreover, the Type of inhibition result in assay [2] (setting [9]) is recorded as “competitive type of inhibition”. Also, in assay [2] (read-out: Inhibition of DCXR mediated reduction of diacetyl), the inhibition at 300 µM was greater than 90%.

On to `CCCCC(=O)O` [pentanoic acid], for which the half-inhibitory concentration (IC50) in assay [2] stood at 4400 µM; in assay [4] it was 28400 µM.
